Consider three compounds from ChEMBL document CHEMBL1136943, “Nocathiacin analogs: Synthesis and antibacterial activity of novel water-soluble amides” (Bioorg Med Chem Lett, 2009).

Values after ≈ are worked out from the molar mass of the structure shown. Where only a bound is given, the exact number is not on record here.

In data set [1] the test system is Staphylococcus aureus. The data set is described as follows: Antibacterial activity against Staphylococcus aureus MB2865 in liquid culture by turbidity method. It counts as functional. The procedure, abridged: (§1)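 MIC is the lowest concentration giving 100% inhibition of bacterial growth in liquid culture, read by turbidity.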
For data set [2], the system named is Staphylococcus aureus. In words: Antibacterial activity against methicillin-resistant Staphylococcus aureus. It counts as functional. The procedure, abridged:
(§2)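 MIC taken as the lowest concentration giving 100% inhibition of bacterial growth in liquid culture, judged by turbidity.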

For another data set, the system named is Enterococcus. In words: Antibacterial activity against vancomycin-resistant Enterococcus. It counts as functional. The procedure, abridged:
as §2

Data set [3] has as its system Staphylococcus aureus. The data set is described as follows: Antibacterial activity against Staphylococcus aureus infected iv bid dosed mouse model assessed as reduction of colony forming unit in kidney. Format: functional. The procedure, abridged:
(§3)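 Systemic S. aureus infection mouse model (SATOA). Compounds were given iv; […]. Kidney bacterial burden (cfu) was compared with untreated control. ED99 is the dose giving a reduction of at least 2 log10 cfu in kidney burden.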

Data set [4] addresses T1, Type-2 angiotensin II receptor (Homo sapiens, UniProt P50052).
T1 sequence (P50052 whole entry): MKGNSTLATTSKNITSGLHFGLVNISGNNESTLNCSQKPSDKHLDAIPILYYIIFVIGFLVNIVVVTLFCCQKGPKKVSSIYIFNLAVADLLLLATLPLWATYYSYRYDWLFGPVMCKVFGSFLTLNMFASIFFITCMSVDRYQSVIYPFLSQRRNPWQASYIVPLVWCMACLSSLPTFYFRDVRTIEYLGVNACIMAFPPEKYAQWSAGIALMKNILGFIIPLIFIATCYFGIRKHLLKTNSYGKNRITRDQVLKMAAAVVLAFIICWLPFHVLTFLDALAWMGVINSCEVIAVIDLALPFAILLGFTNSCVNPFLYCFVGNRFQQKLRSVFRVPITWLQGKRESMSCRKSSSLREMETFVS
The data set is described as follows: Inhibition of AT2 receptor. The procedure, abridged: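 AT2 IC50 derived from four dose levels per compound, following a published protocol.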

For data set [5], the system named is Staphylococcus aureus. The data set is described as follows: Antibacterial activity against methicillin-resistant Staphylococcus aureus COL infected mouse thigh model assessed as reduction of bacterial load at 1 mg/kg, iv, bid after 24 hrs. It counts as functional. The procedure, abridged:
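Mouse MRSA COL thigh infection, 4 mice per group. Test article given intravenously, 0.2 ml, twice daily. Thighs harvested aseptically 24 h after challenge. Bacterial load compared with untreated controls as log reduction over 24 h.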

Data set [6] is described as follows: Plasma clearance in rat at 1 mg/kg, iv. It counts as ADME, organism-based. Also on record: dose 1 mg/kg, route intravenous. The procedure, abridged:
(§4)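 Single iv dose of 1 mg/kg in EtOH/PEG400/H2O (10:15:75). Clearance was measured in plasma, with steady-state volume of distribution and terminal half-life derived.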

A short description of data set [7]: Plasma clearance in dog at 1 mg/kg, iv. Also on record: dose 1 mg/kg, route intravenous. Format: ADME, organism-based, Canis lupus familiaris. The procedure, abridged:
as §4

Data set [8] in a line: Plasma clearance in monkey at 1 mg/kg, iv. On the set-up: dose 1 mg/kg, route intravenous. Particulars: rhesus monkey; call rule not given here. Format: ADME, organism-based, Macaca mulatta. The procedure, abridged: as §4
Data set [9] can be described thus: Volume of distribution in steady state in mouse at 1 mg/kg, iv. On the set-up: dose 1 mg/kg, route intravenous. Conditions: in vivo, read-out: Vdss. Format: ADME, organism-based. The procedure, abridged:
as §4

The nature of data set [10]: Volume of distribution in steady state in rat at 1 mg/kg, iv. Format: ADME, organism-based. On the set-up: dose 1 mg/kg, route intravenous. Conditions: in vivo, read-out: Vdss. The procedure, abridged: as §4
Data set [11] is described as follows: Volume of distribution in steady state in dog at 1 mg/kg, iv. Format: ADME, organism-based, Canis lupus familiaris. On the set-up: dose 1 mg/kg, route intravenous. Particulars: in vivo, read-out: Vdss. The procedure, abridged:
as §4

A short description of data set [12]: Volume of distribution in steady state in monkey at 1 mg/kg, iv. Format: ADME, organism-based, Macaca mulatta. Conditions: rhesus monkey, in vivo, read-out: Vdss. Also on record: dose 1 mg/kg, route intravenous. The procedure, abridged:
as §4

The nature of data set [13]: Terminal half life in mouse at 1 mg/kg, iv. On the set-up: dose 1 mg/kg, route intravenous. Format: ADME, organism-based. Conditions: in vivo, read-out: beta t1/2 (converted). The procedure, abridged: as §4
Data set [14] is described as follows: Terminal half life in rat at 1 mg/kg, iv. Also on record: dose 1 mg/kg, route intravenous. Format: ADME, organism-based. Conditions: in vivo, read-out: beta t1/2 (converted). The procedure, abridged:
as §4

Data set [15] in a line: Terminal half life in dog at 1 mg/kg, iv. It counts as ADME, organism-based, Canis lupus familiaris. On the set-up: dose 1 mg/kg, route intravenous. Conditions: in vivo, read-out: beta t1/2 (converted). The procedure, abridged: as §4
Data set [16] in a line: Terminal half life in monkey at 1 mg/kg, iv. It counts as ADME, organism-based, Macaca mulatta. On the set-up: dose 1 mg/kg, route intravenous. Particulars: rhesus monkey, in vivo, read-out: beta t1/2 (converted). The procedure, abridged:
as §4

The target in another data set is Cytochrome P450 2C9 (Homo sapiens, UniProt P11712). In words: Inhibition of CYP2C9. Format: ADME.
A further data set deals with Cytochrome P450 2D6 (Homo sapiens, UniProt P10635). In words: Inhibition of CYP2D6. Format: ADME.
The target in a further data set is Cytochrome P450 3A4 (Homo sapiens, UniProt P08684). The data set is described as follows: Inhibition of CYP3A4. Format: ADME.
The next data set concerns the target T2, Cytochrome P450 2C8 (Homo sapiens, UniProt P10632).
T2 sequence (P10632 whole entry): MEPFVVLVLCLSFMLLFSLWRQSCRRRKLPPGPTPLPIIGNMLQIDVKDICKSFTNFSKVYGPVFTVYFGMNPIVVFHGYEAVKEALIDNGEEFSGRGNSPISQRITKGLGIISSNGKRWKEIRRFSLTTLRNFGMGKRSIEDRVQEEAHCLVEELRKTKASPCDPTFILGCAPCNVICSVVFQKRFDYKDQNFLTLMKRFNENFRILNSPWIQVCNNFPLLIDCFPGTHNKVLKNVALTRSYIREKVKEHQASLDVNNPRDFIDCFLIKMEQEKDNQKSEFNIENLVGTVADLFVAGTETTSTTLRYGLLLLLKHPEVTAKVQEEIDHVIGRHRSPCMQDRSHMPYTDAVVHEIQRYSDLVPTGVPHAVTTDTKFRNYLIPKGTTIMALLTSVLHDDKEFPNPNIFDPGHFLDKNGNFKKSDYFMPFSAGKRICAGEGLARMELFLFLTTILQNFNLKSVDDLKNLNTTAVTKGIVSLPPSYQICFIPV
The data set is described as follows: Inhibition of CYP2C8. Format: ADME.

Data set [17] addresses T3, Nuclear receptor subfamily 1 group I member 2 (Homo sapiens, UniProt O75469).
T3 sequence (O75469 whole entry): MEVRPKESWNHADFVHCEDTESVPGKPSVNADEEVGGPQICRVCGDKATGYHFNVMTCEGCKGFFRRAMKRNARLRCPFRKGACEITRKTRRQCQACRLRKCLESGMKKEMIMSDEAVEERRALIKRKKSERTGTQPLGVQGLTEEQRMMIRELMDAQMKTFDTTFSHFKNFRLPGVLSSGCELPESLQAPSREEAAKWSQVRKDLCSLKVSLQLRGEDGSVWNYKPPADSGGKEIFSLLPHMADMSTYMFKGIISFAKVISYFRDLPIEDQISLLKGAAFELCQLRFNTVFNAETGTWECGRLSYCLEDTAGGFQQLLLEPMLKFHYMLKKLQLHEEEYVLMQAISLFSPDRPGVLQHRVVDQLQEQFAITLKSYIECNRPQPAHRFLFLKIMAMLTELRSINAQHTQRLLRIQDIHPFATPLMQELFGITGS
The data set is described as follows: Activity at human PXR.

In another data set the target is T4, Cytochrome P450 1A2 (Homo sapiens, UniProt P05177).
T4 sequence (P05177 whole entry): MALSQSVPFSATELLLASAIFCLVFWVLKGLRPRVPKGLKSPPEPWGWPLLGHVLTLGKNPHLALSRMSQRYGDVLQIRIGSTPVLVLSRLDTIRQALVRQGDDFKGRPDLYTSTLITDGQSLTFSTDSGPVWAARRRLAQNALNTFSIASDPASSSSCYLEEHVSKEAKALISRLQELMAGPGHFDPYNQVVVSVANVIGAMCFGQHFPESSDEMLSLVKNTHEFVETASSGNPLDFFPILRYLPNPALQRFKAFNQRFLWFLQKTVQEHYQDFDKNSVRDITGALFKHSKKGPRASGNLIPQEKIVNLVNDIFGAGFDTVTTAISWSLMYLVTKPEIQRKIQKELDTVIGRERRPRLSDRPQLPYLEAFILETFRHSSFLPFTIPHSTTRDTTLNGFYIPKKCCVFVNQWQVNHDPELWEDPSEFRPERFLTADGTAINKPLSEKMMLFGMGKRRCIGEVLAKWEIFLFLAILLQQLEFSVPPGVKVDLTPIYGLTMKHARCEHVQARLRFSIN
The data set is described as follows: Inhibition of CYP1A2. It counts as ADME.

The target in the next data set is Cytochrome P450 2C19 (Homo sapiens, UniProt P33261). In words: Inhibition of CYP2C19. It counts as ADME.
The test system of a further data set is Streptococcus pneumoniae. The data set is described as follows: Antibacterial activity against Streptococcus pneumoniae CL2883 in liquid culture by turbidity method. Format: functional. The procedure, abridged: as §1
A further data set relates to Enterococcus faecalis. The data set is described as follows: Antibacterial activity against Enterococcus faecalis C21560 in liquid culture by turbidity method. Format: functional. The procedure, abridged:
as §1

In data set [18] the test system is Staphylococcus aureus. The data set is described as follows: Antibacterial activity against Staphylococcus aureus infected in mouse model assessed as reduction of >= 2 log 10 cfu kidney burden. Format: functional. The procedure, abridged:
as §3

Data set [19] relates to Staphylococcus aureus. In words: Antibacterial activity against Staphylococcus aureus infected in mouse model assessed as reduction of kidney burden at 0.5 mg/kg, iv relative to control. It counts as functional. The procedure, abridged: as §3
Data set [20] is described as follows: Solubility in water at pH 3.4. Format: physicochemical. The procedure, abridged: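 Amorphous powders from lyophilized material, as TFA salts; aqueous solubility measured by nephelometry.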

Cytochrome P450 2C19, sequence (P33261 whole entry): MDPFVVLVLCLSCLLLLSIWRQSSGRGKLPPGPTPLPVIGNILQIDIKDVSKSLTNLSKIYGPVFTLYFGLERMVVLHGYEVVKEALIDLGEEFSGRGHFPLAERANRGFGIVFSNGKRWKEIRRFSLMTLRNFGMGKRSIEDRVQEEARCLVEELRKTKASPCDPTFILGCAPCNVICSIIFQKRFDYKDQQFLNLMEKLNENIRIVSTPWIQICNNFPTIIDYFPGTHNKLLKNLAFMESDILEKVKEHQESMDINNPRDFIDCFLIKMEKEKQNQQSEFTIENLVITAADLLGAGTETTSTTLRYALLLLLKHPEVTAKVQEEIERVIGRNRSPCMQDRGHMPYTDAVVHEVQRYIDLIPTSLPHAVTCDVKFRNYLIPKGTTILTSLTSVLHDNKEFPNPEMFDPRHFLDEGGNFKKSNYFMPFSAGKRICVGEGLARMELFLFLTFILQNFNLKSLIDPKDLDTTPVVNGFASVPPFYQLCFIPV
Cytochrome P450 2C9, sequence (P11712 whole entry): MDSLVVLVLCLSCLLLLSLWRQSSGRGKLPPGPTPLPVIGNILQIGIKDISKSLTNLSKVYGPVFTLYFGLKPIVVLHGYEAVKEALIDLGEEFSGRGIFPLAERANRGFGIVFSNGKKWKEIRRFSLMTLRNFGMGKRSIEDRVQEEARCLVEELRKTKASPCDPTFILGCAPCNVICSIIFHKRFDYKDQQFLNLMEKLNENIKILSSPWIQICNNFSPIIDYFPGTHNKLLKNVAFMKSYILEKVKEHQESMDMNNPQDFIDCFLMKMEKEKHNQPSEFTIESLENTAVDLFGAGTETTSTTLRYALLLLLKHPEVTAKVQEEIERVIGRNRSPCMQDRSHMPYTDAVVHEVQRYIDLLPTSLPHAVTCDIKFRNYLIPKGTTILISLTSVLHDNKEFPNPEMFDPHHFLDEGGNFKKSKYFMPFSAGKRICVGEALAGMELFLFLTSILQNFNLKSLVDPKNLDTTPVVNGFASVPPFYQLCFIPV
Cytochrome P450 2D6, sequence (P10635 whole entry): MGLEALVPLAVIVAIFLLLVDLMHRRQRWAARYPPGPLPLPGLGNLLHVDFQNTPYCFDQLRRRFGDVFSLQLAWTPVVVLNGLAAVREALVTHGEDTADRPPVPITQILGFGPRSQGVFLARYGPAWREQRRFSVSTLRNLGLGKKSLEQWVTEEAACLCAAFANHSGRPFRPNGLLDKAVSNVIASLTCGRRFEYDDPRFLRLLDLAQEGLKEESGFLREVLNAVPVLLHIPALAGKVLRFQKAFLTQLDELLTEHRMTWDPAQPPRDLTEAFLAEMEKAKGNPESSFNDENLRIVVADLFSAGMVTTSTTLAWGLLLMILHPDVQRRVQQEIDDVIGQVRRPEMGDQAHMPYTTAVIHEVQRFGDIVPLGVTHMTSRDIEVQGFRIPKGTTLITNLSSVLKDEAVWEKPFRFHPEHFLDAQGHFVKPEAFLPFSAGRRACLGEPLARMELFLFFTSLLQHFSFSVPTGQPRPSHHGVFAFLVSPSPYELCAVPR
Cytochrome P450 3A4, sequence (P08684 whole entry): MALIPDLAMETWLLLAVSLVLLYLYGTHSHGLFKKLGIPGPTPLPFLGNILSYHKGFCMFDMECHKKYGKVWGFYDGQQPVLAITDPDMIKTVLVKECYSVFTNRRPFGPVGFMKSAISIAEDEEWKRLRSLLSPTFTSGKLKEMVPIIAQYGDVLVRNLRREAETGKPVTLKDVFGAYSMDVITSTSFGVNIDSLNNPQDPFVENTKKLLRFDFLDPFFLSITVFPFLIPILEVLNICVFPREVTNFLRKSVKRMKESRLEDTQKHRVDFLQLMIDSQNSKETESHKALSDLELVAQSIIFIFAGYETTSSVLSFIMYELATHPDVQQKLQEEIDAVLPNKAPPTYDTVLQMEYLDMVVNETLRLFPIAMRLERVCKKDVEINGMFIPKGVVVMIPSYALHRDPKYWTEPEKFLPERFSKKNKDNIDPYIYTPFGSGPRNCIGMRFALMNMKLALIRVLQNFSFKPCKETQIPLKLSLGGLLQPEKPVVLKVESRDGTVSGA

Regarding `CO/C(C)=C1/NC(=O)[C@H]([C@@H](C)O)NC(=O)c2csc(n2)-c2cc(OC)c(-c3nc(C(=O)NCCCN4CCOCC4)cs3)nc2-c2csc(n2)[C@@H]2COC(=O)c3c4c5c(cccc5n3O)COC(=O)[C@@H](O[C@H]3C[C@](C)(O)[C@H](N(C)C)[C@H](C)O3)[C@@H](OC4)[C@H](NC(=O)c3csc1n3)c1nc(cs1)C(=O)N2`, the MIC against Staphylococcus aureus [1] turned out to be 0.01 µg/mL (≈ 6.62 nM); against Staphylococcus aureus [2] it was 0.00095 µg/mL (≈ 0.629 nM); with Enterococcus, 0.06 µg/mL (≈ 39.7 nM). In addition, the ED99 in the data set with Staphylococcus aureus [3] is 0.27 mg/kg. Further, the IC50 in data set [4] was 5.07 µM; at Cytochrome P450 2C9, ≥ 100 µM; at Cytochrome P450 2D6, ≥ 100 µM; against Cytochrome P450 3A4 it was ≥ 100 µM; at Cytochrome P450 2C8 it was 71 µM; against Cytochrome P450 1A2 it was ≥ 100 µM. The IC50 on Cytochrome P450 2C19 is ≥ 100 µM. The Activity in the data set on Staphylococcus aureus [5] is 1.22; in [17], “Not Active”. Moreover, the clearance in data set [6] was 51.3 mL/min/kg; in data set [7], 15.6 mL/min/kg; in data set [8] it was 15 mL/min/kg. Moreover, the Vd in [9] stood at 18.7 L/kg; in [10] it was 15.5 L/kg; in data set [11], 3.3 L/kg; in data set [12], 1.2 L/kg. Further, the half-life in data set [13] was 5 h; in data set [14] it was 6.4 h; in data set [15] it was 5.4 h; in [16], 6.5 h.

Consider `CO/C(C)=C1/NC(=O)[C@H]([C@@H](C)O)NC(=O)c2csc(n2)-c2cc(O)c(-c3nc(C(=O)NCCCN4CCN(C)CC4)cs3)nc2-c2csc(n2)[C@@H]2COC(=O)c3c4c5c(cccc5n3O)COC(=O)[C@@H](O[C@H]3C[C@](C)(O)[C@H](N(C)C)[C@H](C)O3)[C@@H](OC4)[C@H](NC(=O)c3csc1n3)c1nc(cs1)C(=O)N2`, for which the MIC turned out to be 0.015 µg/mL (≈ 9.94 nM) against Staphylococcus aureus [1], 0.00095 µg/mL (≈ 0.63 nM) against Streptococcus pneumoniae and 0.12 µg/mL (≈ 79.5 nM) in the data set with Enterococcus faecalis. Further, the ED99 in the data set on Staphylococcus aureus [18] amounted to 0.13 mg/kg. Besides, in the data set on Staphylococcus aureus [19], the Activity is given as 5.8. Further, in [4], the IC50 is < 0.01 µM.

In turn, `CO/C(C)=C1/NC(=O)[C@H]([C@@H](C)O)NC(=O)c2csc(n2)-c2cc(OC)c(-c3nc(C(=O)NCCCN4CCOCC4)cs3)nc2-c2csc(n2)[C@@H]2COC(=O)c3c4c5c(cccc5n3O)COC(=O)[C@@H](O[C@H]3C[C@](C)(O)[C@H](N(C)C)[C@H](C)O3)[C@@H](OC4)[C@H](NC(=O)c3csc1n3)c1nc(cs1)C(=O)N2.Cl` displayed a solubility in data set [20] of 68 mg/mL.
